Reference: ChEMBL document CHEMBL1150387, “Development and experimental validation of a docking strategy for the generation of kinase-targeted libraries” (J Med Chem, 2008)

Legend:
[1] = molecular target: Mitogen-activated protein kinase 8 (Homo sapiens) (UniProt P45983); test: Inhibition of JNK1 at 10 uM by HTRF assay relative to control
In short: (§1)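 HTRF kinase assay, one panel of kinases. Inhibitor stock 50 µM in 100% DMSO; tested at 10 µM. ATP and substrate at final levels near Km. Final buffer: 50 mM Hepes/NaOH pH 7.4, 40 µM Na3VO4, 0.005% Tween-20, 1 mM DTT, MnCl2 or MgCl2 at kinase-dependent levels. Started by adding ATP/substrate. Reaction run at room temperature, time varied by kinase. Detection mix in 50 mM Hepes pH 7.4, 0.1% BSA, 150 mM KF, incubated ≥1 h at room temperature. Activity expressed as % of uninhibited control; n=2.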

[2] = molecular target: T1, Calcium/calmodulin-dependent protein kinase type IV (Homo sapiens) (UniProt Q16566); test: Inhibition of CaMK4 at 10 uM by HTRF assay relative to control; in short: as §1
T1 sequence (whole entry): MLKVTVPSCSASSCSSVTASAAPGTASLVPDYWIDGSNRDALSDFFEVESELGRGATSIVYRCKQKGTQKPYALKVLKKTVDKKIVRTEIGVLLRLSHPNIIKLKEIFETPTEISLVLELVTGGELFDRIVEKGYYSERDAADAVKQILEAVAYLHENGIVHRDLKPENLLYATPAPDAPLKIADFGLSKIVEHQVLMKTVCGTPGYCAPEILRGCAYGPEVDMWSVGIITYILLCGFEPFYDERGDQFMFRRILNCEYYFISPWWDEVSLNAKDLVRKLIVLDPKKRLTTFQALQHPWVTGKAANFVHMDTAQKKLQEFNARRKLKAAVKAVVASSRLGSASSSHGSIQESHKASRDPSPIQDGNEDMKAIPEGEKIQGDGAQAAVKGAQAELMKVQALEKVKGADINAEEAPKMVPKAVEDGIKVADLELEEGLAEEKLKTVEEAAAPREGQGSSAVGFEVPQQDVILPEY

[3] = molecular target: Protein kinase C alpha type (Homo sapiens) (UniProt P17252); test: Inhibition of PKCalpha at 10 uM by HTRF assay relative to control; in short: as §1
[4] = molecular target: Rho-associated protein kinase 2 (Homo sapiens) (UniProt O75116); test: Inhibition of ROCK2 at 10 uM by HTRF assay relative to control; in short: as §1
Chain of Rho-associated protein kinase 2 (Homo sapiens) (O75116 whole entry, looked up): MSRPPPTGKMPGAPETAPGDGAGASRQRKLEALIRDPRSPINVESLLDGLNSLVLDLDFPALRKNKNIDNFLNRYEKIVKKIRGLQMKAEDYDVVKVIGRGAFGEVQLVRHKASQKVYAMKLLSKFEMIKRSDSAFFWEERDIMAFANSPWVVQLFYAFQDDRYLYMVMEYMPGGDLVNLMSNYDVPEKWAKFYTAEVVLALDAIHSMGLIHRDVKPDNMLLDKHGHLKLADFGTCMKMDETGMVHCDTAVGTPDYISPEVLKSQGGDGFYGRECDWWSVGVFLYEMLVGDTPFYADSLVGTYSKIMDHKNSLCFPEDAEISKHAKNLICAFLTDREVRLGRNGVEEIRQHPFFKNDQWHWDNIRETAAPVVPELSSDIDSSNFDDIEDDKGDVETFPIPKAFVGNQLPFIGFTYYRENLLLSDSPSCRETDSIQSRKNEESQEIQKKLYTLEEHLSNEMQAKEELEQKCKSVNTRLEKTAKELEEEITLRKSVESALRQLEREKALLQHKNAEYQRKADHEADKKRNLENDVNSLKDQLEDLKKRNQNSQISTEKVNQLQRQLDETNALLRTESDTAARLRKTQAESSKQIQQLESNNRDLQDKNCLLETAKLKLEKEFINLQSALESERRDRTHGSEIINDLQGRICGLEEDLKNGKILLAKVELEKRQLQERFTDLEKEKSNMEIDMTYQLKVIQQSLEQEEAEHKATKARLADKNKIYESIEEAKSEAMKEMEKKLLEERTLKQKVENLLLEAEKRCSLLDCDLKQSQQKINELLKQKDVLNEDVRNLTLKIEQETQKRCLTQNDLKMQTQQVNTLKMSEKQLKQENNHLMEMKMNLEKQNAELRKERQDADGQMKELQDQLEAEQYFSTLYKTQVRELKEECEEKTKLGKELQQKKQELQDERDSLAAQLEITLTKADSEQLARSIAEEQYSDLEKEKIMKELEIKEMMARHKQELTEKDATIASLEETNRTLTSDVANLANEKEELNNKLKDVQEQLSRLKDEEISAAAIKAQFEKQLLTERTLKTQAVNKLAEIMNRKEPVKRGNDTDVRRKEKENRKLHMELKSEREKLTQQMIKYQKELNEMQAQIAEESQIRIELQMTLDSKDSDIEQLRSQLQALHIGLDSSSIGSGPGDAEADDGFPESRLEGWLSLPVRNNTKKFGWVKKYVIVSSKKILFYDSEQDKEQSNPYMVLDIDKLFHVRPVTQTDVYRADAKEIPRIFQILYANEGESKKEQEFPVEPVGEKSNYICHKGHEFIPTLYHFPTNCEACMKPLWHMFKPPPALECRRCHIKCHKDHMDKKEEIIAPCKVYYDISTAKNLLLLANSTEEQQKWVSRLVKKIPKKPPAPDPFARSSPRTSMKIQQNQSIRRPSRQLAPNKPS

[5] = molecular target: Proto-oncogene tyrosine-protein kinase Src (Homo sapiens) (UniProt P12931); test: Inhibition of Src at 10 uM by HTRF assay relative to control; in short: as §1
[6] = molecular target: Epidermal growth factor receptor (Homo sapiens) (UniProt P00533); test: Inhibition of EGFR at 10 uM by HTRF assay relative to control; in short: as §1
[7] = molecular target: Tyrosine-protein kinase Lck (Homo sapiens) (UniProt P06239); test: Inhibition of Lck at 10 uM by HTRF assay relative to control; in short: as §1
Chain of Tyrosine-protein kinase Lck (Homo sapiens) (P06239 2-509 limits assumed): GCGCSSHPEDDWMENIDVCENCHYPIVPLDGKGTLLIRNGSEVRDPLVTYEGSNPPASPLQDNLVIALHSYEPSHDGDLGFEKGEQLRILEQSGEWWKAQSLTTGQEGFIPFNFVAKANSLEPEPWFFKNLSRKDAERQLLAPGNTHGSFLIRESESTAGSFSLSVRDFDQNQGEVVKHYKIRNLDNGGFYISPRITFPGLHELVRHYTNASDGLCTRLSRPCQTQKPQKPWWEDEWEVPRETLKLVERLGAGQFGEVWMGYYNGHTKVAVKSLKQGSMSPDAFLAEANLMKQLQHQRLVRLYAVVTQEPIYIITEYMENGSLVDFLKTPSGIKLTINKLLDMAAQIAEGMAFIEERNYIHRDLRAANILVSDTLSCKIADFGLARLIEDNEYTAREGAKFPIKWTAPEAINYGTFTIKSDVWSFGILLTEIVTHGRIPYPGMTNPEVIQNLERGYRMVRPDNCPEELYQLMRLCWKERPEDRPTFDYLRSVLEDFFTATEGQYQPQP

[8] = Inhibition of IRK at 10 uM by HTRF assay relative to control; in short: as §1
[9] = molecular target: Platelet-derived growth factor receptor beta (Homo sapiens) (UniProt P09619); test: Inhibition of PDGFRbeta at 10 uM by HTRF assay relative to control; in short: as §1
[10] = molecular target: Ribosomal protein S6 kinase alpha-3 (Homo sapiens) (UniProt P51812); test: Inhibition of RSK2 at 10 uM by HTRF assay relative to control; in short: as §1
[11] = molecular target: Mitogen-activated protein kinase 9 (Homo sapiens) (UniProt P45984); test: Inhibition of JNK2 at 10 uM by HTRF assay relative to control; in short: as §1
Chain of Mitogen-activated protein kinase 9 (Homo sapiens) (P45984 whole entry, looked up): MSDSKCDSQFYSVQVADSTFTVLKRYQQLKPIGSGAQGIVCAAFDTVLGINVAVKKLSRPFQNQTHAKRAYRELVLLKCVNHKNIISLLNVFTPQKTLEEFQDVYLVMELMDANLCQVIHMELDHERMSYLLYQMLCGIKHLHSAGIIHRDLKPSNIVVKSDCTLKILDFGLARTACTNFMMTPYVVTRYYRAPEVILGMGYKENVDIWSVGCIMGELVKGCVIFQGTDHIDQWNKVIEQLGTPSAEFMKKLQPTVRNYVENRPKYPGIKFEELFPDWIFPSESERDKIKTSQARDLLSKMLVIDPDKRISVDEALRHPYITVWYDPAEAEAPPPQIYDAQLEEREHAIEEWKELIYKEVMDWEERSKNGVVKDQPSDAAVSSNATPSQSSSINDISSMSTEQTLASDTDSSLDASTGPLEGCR

[12] = molecular target: Receptor-type tyrosine-protein kinase FLT3 (Homo sapiens) (UniProt P36888); test: Inhibition of FLT3 at 10 uM by HTRF assay relative to control; in short: as §1
[13] = molecular target: Focal adhesion kinase 1 (Homo sapiens) (UniProt Q05397); test: Inhibition of FAK at 10 uM by HTRF assay relative to control; in short: as §1
Chain of Focal adhesion kinase 1 (Homo sapiens) (Q05397 2-1052 limits assumed): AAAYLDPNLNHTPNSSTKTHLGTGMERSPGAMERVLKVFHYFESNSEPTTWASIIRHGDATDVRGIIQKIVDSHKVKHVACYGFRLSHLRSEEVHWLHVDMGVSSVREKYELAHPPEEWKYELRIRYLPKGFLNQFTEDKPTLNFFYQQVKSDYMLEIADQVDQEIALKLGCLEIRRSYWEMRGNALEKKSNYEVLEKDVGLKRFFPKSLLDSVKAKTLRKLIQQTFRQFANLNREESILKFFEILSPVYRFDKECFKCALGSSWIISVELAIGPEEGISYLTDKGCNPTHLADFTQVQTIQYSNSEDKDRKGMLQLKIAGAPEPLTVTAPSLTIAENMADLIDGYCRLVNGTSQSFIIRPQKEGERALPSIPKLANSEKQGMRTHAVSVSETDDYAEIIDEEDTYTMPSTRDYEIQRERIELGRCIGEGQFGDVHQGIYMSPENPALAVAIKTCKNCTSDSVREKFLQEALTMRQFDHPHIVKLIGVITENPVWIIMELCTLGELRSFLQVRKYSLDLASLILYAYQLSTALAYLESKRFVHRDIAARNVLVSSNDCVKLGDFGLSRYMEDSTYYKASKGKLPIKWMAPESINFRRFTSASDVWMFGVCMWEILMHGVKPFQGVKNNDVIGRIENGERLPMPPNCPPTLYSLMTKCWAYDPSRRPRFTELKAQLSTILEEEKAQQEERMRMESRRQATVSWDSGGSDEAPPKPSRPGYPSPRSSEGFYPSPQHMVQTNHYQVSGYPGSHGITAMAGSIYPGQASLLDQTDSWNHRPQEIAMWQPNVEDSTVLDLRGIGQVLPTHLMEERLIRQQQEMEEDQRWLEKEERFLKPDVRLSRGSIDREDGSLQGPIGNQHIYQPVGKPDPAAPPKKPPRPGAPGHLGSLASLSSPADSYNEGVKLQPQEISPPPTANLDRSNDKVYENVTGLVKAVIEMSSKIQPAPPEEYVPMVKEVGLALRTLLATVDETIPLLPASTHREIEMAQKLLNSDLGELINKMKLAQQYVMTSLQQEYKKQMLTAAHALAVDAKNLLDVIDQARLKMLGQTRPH

[14] = molecular target: T2, Mitogen-activated protein kinase 12 (Homo sapiens) (UniProt P53778); test: Inhibition of p38-gamma at 10 uM by HTRF assay relative to control; in short: as §1
T2 sequence (whole entry): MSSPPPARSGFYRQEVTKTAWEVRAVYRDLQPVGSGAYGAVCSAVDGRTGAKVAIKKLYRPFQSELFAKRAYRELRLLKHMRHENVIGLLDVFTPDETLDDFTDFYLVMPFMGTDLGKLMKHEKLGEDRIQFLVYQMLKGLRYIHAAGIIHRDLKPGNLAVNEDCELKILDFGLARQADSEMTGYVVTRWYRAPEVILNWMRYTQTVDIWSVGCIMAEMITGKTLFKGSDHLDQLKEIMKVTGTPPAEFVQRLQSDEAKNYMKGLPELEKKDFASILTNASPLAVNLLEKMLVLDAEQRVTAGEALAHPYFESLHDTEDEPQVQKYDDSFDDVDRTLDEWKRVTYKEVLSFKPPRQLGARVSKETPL

[15] = molecular target: 3-phosphoinositide-dependent protein kinase 1 (Homo sapiens) (UniProt O15530); test: Inhibition of PDK1 at 10 uM by HTRF assay relative to control
Chain of 3-phosphoinositide-dependent protein kinase 1 (Homo sapiens) (O15530 whole entry, looked up): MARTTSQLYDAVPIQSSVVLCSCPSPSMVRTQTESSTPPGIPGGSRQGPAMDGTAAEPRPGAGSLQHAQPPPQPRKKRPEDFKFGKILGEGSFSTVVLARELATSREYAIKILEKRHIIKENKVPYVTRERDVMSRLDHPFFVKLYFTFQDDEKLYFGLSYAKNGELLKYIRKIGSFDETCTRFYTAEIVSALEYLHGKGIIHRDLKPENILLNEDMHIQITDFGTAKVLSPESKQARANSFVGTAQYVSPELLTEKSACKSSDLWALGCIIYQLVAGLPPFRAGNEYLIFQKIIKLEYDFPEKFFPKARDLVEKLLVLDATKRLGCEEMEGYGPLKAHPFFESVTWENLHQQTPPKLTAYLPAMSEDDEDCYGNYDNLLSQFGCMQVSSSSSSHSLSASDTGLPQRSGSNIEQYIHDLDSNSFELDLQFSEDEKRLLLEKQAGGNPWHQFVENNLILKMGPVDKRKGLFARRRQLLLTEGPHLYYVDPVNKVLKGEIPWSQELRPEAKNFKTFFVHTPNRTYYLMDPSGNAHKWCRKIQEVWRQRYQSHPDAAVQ

[16] = molecular target: T3, Tyrosine-protein kinase ZAP-70 (Homo sapiens) (UniProt P43403); test: Inhibition of ZAP70 at 10 uM by HTRF assay relative to control; in short: as §1
T3 sequence (whole entry): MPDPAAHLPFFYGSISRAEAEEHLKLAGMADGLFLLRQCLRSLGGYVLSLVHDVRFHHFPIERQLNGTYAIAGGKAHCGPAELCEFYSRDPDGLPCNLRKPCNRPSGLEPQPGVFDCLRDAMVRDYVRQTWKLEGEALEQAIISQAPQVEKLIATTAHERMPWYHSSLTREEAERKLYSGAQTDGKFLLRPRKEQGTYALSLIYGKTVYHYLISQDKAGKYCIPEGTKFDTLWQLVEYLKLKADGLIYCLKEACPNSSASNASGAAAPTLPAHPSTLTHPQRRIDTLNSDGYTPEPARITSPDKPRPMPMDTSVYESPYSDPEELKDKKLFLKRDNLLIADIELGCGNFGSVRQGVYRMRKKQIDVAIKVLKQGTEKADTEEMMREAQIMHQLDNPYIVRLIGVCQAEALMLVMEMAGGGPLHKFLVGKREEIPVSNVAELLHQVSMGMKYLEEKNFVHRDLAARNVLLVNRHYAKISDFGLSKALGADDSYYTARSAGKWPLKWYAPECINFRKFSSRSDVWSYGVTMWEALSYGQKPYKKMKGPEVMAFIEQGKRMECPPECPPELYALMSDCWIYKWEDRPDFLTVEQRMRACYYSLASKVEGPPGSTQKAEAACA

Chain of Mitogen-activated protein kinase 8 (Homo sapiens) (P45983 whole entry): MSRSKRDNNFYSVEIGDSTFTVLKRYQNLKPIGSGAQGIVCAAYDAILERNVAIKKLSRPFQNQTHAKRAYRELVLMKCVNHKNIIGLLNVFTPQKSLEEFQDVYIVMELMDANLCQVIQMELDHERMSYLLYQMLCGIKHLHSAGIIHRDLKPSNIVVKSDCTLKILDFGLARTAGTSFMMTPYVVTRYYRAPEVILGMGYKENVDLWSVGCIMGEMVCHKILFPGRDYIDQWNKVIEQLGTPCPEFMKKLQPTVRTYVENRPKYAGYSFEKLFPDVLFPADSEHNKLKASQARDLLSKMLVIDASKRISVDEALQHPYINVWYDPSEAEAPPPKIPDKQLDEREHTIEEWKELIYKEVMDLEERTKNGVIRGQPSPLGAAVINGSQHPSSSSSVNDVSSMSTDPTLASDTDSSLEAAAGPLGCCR

| Compound | inhibition [1] [%] | inhibition [2] [%] | inhibition [3] [%] | inhibition [4] [%] | inhibition [5] [%] | inhibition [6] [%] | inhibition [7] [%] | inhibition [8] [%] | inhibition [9] [%] | inhibition [10] [%] | inhibition [11] [%] | inhibition [12] [%] | inhibition [13] [%] | inhibition [14] [%] | inhibition [15] [%] | inhibition [16] [%] |
| --- | --- | --- | --- | --- | --- | --- | --- | --- | --- | --- | --- | --- | --- | --- | --- | --- |
| Cc1cccc(N(C)c2cc(Nc3cccc(C(=O)N(CC(C)C)CC(C)C)c3)ncn2)c1 | 0 | 0 | 0 | 0 | 2 | 84 | 0 | 0 | 9 | 0 | 3 | 0 | 1 | 2 | 0 | 0 |
| Cc1cc(C(=O)N2CCN(c3ncnc4c3CN(Cc3ccccc3)CC4)CC2)c(C)n1C | 0 | 0 | 0 | 0 | 0 | 0 | 0 | 0 | 5 | 0 | 3 | 0 | 0 | 0 | 0 | 0 |
| CN(CCCn1ccnc1)C(=O)[C@@H]1CCCN1c1nccc(Nc2ccccc2)n1 | 0 | 0 | 0 | 1 | 8 | 5 | 0 | 0 | 11 | 0 | 6 | 0 | 10 | 1 | 1 | 3 |
| Nc1nc(N2CCOCC2)cc(N2CCC(C(=O)NCCc3ccc(O)cc3)CC2)n1 | 4 | 0 | 0 | 0 | 2 | 0 | 0 | 0 | 0 | 0 | 3 | 0 | 3 | 0 | 0 | 2 |
| Cc1cccc(Oc2ccnc(N3CCN(C(=O)c4c(C)noc4C)CC3)n2)c1 | 13 | 0 | 0 | 0 | 0 | 0 | 0 | 0 | 5 | 0 | 6 | 0 | 0 | 7 | 0 | 4 |
| Cc1cccc(Oc2ccnc(N3CCC[C@H]3C(=O)NCCCn3ccnc3)n2)c1 | 0 | 0 | 0 | 0 | 0 | 0 | 0 | 1 | 7 | 0 | 7 | 0 | 4 | 0 | 1 | 2 |
| Cc1cccc(Oc2ccnc(N3CCN(CC(=O)Nc4cccc5c4CCCC5)CC3)n2)c1 | 0 | 0 | 3 | 0 | 5 | 0 | 0 | 0 | 6 | 0 | 2 | 0 | 0 | 0 | 0 | 1 |
